High-throughput results (PubChem BioAssay)
Compounds with a hit are over-represented: about 3.5% of the library has one in this group of screens.
RGS4 inh: human RGS4 inhibition; HEK293 M3R/RGS4 inducible, Fluo-4 calcium flux; hits give high values; triggered by carbachol at its EC20; P49798; AID 463165; B-score at 10 µM; 310,000 compounds, 0.45% hits;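 active means B-score, a plate-corrected calcium signal, over three deviations above library mean, with baseline fluorescence within five deviations of library mean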;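 further: RGS4 expression induced by doxycycline in cells with stable M3 receptor; B-score is computed from the integrated fluorescence ratio over baseline after carbachol; higher B-score means a larger calcium signal and so more RGS4 inhibition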
Target sequence (P49798 whole entry, looked up): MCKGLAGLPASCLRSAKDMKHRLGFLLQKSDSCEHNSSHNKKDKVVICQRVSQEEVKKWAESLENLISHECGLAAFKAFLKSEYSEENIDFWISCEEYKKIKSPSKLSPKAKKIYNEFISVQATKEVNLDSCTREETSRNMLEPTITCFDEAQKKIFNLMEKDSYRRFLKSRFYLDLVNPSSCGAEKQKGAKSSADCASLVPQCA
MrgX1 PAM: human MrgX1 positive allosteric modulation, primary screen. 310,000 compounds, 0.63% hits. B-score at 10 µM. MrgX1-HEK293, Fluo-4 calcium flux, FDSS; hits give high values;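 active means plate-corrected calcium response at least 3 library SD above typical, normal starting fluorescence, not activating the receptor alone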;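 further: compound read alongside a low EC10 to EC30 dose of BAM8-22 agonist; peak minus trough fluorescence over baseline measured at the second addition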
Target sequence (Q96LB2 whole entry, looked up): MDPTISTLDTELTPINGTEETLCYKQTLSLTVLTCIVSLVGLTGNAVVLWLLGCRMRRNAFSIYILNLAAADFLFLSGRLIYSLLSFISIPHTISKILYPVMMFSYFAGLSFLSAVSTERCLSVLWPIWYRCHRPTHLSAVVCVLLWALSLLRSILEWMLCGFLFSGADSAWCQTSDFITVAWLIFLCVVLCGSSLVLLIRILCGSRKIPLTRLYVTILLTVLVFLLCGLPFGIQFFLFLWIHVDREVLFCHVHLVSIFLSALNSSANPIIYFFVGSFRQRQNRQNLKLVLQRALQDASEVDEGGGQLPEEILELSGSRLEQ
MrgX1 antag: antagonists of human MrgX1 receptor. B-score at 10 µM. Q96LB2. AID 588676. MRGX1-HEK293 calcium flux, Fluo-4, BAM8-22 antagonism; hits give low values. 310,000 compounds, 1.3% hits;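 active means calcium-response B-score plate-corrected more than 3 library SD below zero, starting fluorescence within 5 deviations, no agonist response on first addition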;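 further: peak minus trough fluorescence over baseline after final BAM8-22 challenge near maximal dose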
RGS4 pot: RGS4 potentiation or activation | AID 463111 | B-score at 10 µM | 310,000 compounds, 0.92% hits | HEK293 M3R/inducible RGS4, carbachol calcium flux Fluo4; hits give low values;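 active means B-score of the integrated calcium signal more than 4 SD below the library mean, with starting fluorescence not abnormally high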;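 further: negative B-score means reduced calcium response which marks RGS4 activation or potentiation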
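Assay system: HEK293 FlpIn-TREx cells, stable M3R, doxycycline-inducible RGS4 / Probe or stimulus: carbachol, ECmax concentration / Times: overnight RGS4 induction, 30 min dye load 37 °C, 20 min compound RT / Signal: kinetic calcium fluorescence imaging with Fluo4-AM dye, 2 µM / Measure: Agonist-evoked peak-minus-minimum fluorescence over baseline, integrated ratio, B score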
MrgX1 ag: activates human MrgX1 receptor signaling; Q96LB2; MrgX1-HEK293 cells, Fluo-4 calcium fluorescence, agonist mode; hits give high values; B-score at 10 µM; 310,000 compounds, 0.44% hits; AID 588627;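 active means calcium response B-score plate-corrected fluorescence ratio at least 3 library SD, with starting fluorescence B-score inside 5 SD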
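System: HEK293 cells stably expressing human MrgX1 receptor; Dosing: test compound in the initial addition of three; Schedule: overnight plating, then 30 min 37 °C plus 30 min room-temperature dye loading; Detection: kinetic calcium dye fluorescence, Fluo-4 NW; Controls: per-plate positive and negative controls for Z′ factor.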
MrgX1 PAM conf: reconfirmed allosteric activator of human MrgX1 receptor; shares compounds with MrgX1 PAM; MrgX1-HEK293, Fluo-4 calcium fluorescence, FDSS; activation (ratio percentage), % at 10 µM; 1,200 compounds, 13% hits;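 active means ratio at least 3 SD above the weak peptide control, stable starting fluorescence, no direct agonism earlier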;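 further: compound followed by low BAM8-22 agonist challenge near EC20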
HEK293 Ca flux: MrgX1 antagonist counter-screen hit in parental HEK293 cells; shares compounds with MrgX1 antag; fluorescence ratio F(max-min)/F0 at 10 µM; Fluo-4 calcium fluorescence, FDSS; 4,000 compounds, 2% hits;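 active means duplicate-averaged calcium fluorescence ratio at least three times the standard deviation of buffer wells, a nonspecific response in parental cells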
HEK293 Ca counter: counter-screen for MrgX1 allosteric activators: effect in parental HEK293 cells | fluorescence ratio F(max-min)/F0 at 10 µM | 4,000 compounds, 0.4% hits | shares compounds with MrgX1 antag | parental HEK293 calcium flux, Fluo-4 fluorescence ratio; hits give high values | AID 624114;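 active means calcium fluorescence ratio, averaged over duplicates, at least 3 SD of the buffer-well ratio, meaning a nonspecific response in receptor-free cells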;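 further: untransfected parental HEK293 lacking MrgX1 used as counterscreen for MrgX1 allosteric activators; fluorescence change taken during the second addition on a kinetic imager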
HEK293 Ca cntr2: MrgX1 activator counter-screen hit in parental HEK293 cells; shares compounds with MrgX1 antag; Fluo-4 calcium fluorescence (FDSS); hits give high values; fluorescence ratio F(max-min)/F0 at 10 µM; 4,000 compounds, 8.7% hits;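 active means calcium fluorescence ratio at least three times the spread of buffer wells, meaning a non-specific response in parental cells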
Active calls of the source: *.

For CC1CCCN(C(=O)CSc2nnc(-c3c[nH]c4ccccc34)o2)C1 (stereo not drawn) the results were RGS4 inh inactive, MrgX1 PAM 9.51*, MrgX1 antag inactive, RGS4 pot inactive, MrgX1 ag inactive, MrgX1 PAM conf 8.7%*, HEK293 Ca flux inactive, HEK293 Ca counter inactive and HEK293 Ca cntr2 inactive.
Screening COCCCn1c(SCC(=O)OC2CCCCC2)nnc1-c1ccco1 returned RGS4 inh inactive, MrgX1 PAM inactive, MrgX1 antag inactive, RGS4 pot inactive and MrgX1 ag inactive.
`COc1ccccc1NC(=O)NC1(C(=O)N2CCC(C)CC2)CCCCC1` gave RGS4 inh inactive, MrgX1 PAM inactive, MrgX1 antag inactive, RGS4 pot inactive and MrgX1 ag inactive.
`O=C(c1ccc(Cl)cc1[N+](=O)[O-])N(Cc1ccccc1)Cc1ccccc1` gave RGS4 inh inactive, MrgX1 PAM inactive, MrgX1 antag inactive, RGS4 pot inactive and MrgX1 ag inactive.
For CCOC(=O)c1c(-c2ccccc2)csc1NC(=O)/C(C#N)=C/c1ccc(O)c(OC)c1 the results were RGS4 inh inactive, MrgX1 PAM 117*, MrgX1 antag inactive, RGS4 pot inactive, MrgX1 ag inactive, MrgX1 PAM conf inactive, HEK293 Ca flux 0.049*, HEK293 Ca counter inactive and HEK293 Ca cntr2 84.5*.
For CC(OC(=O)/C=C/c1ccc2ccccc2n1)C(=O)Nc1ccc(S(N)(=O)=O)cc1 (stereo not drawn) the results were RGS4 inh inactive, MrgX1 PAM inactive, MrgX1 antag inactive, RGS4 pot inactive and MrgX1 ag inactive.
For O=C(/C=C/c1ccco1)Nc1nc(-c2ccccc2)cs1 the results were RGS4 inh inactive, MrgX1 PAM inactive, MrgX1 antag inactive, RGS4 pot inactive and MrgX1 ag inactive.
`Fc1ccc(-c2cc(C(F)(F)F)nc(-n3cccn3)n2)cc1` gave RGS4 inh inactive, MrgX1 PAM 8.23*, MrgX1 antag inactive, RGS4 pot inactive, MrgX1 ag inactive, MrgX1 PAM conf 31.8%*, HEK293 Ca flux inactive, HEK293 Ca counter inactive and HEK293 Ca cntr2 inactive.
For Cc1cccc(/C(N)=N/OC(=O)CCCc2ccccc2)c1 the results were RGS4 inh inactive, MrgX1 PAM inactive, MrgX1 antag inactive, RGS4 pot inactive and MrgX1 ag inactive.
`Cc1ccccc1-n1c(=O)c2c(n3cnnc13)-c1ccccc1CC21CCCCC1` gave RGS4 inh inactive, MrgX1 PAM inactive, MrgX1 antag inactive, RGS4 pot inactive and MrgX1 ag inactive.
For COC(=O)c1c(-c2ccc(F)cc2)csc1NC(=O)c1ccco1 the results were RGS4 inh inactive, MrgX1 PAM 21.5*, MrgX1 antag inactive, RGS4 pot inactive, MrgX1 ag inactive, MrgX1 PAM conf 22.0%*, HEK293 Ca flux inactive, HEK293 Ca counter inactive and HEK293 Ca cntr2 inactive.
Screening CCOCCCn1c(SCC(=O)Nc2oc(C)c3c(C)n[nH]c(=O)c23)nnc1-c1ccncc1 returned RGS4 inh inactive, MrgX1 PAM inactive, MrgX1 antag inactive, RGS4 pot inactive and MrgX1 ag inactive.
`CC12CCC(C(=O)Nc3nc4ccccc4s3)(OC1=O)C2(C)C` (stereo not drawn) gave RGS4 inh inactive, MrgX1 PAM 28.8*, MrgX1 antag inactive, RGS4 pot inactive, MrgX1 ag inactive, MrgX1 PAM conf 2.1%*, HEK293 Ca flux inactive, HEK293 Ca counter inactive and HEK293 Ca cntr2 inactive.
CCn1c(-c2cc(-c3ccc(C)c(C)c3)nc3ccccc23)n[nH]c1=S was read as RGS4 inh inactive, MrgX1 PAM inactive, MrgX1 antag inactive, RGS4 pot inactive and MrgX1 ag inactive.
Screening COc1ccc(-c2csc(NC3CCCCC3)n2)c(OC)c1 returned RGS4 inh inactive, MrgX1 PAM inactive, MrgX1 antag inactive, RGS4 pot inactive and MrgX1 ag inactive.
For CCc1nn2c(N)c(/C=C3\C=Nc4ccccc43)c(=O)nc2s1 the results were RGS4 inh inactive, MrgX1 PAM 6.85*, MrgX1 antag inactive, RGS4 pot inactive, MrgX1 ag inactive, MrgX1 PAM conf 11.7%*, HEK293 Ca flux inactive, HEK293 Ca counter inactive and HEK293 Ca cntr2 inactive.
`CS(=O)(=O)c1ccc2nc(NC(=O)c3cccs3)sc2c1` gave MrgX1 PAM 23.8*, MrgX1 antag inactive, MrgX1 ag inactive, MrgX1 PAM conf 17.0%*, HEK293 Ca flux inactive, HEK293 Ca counter inactive and HEK293 Ca cntr2 inactive.
Cc1ccc(NCCC#N)cc1C was read as RGS4 inh inactive, MrgX1 PAM inactive, MrgX1 antag inactive, RGS4 pot inactive and MrgX1 ag inactive.
For COc1ccc(C)cc1S(=O)(=O)N(CC(=O)N1CCCC1)c1ccc(C)cc1 the results were RGS4 inh inactive, MrgX1 PAM inactive, MrgX1 antag inactive, RGS4 pot inactive and MrgX1 ag inactive.
For Nc1ccc2nc(SCc3cccc(F)c3)sc2c1 the results were RGS4 inh inactive, MrgX1 PAM 9.18*, MrgX1 antag inactive, RGS4 pot inactive, MrgX1 ag inactive, MrgX1 PAM conf inactive, HEK293 Ca flux inactive, HEK293 Ca counter inactive and HEK293 Ca cntr2 inactive.
C/C(=N\O)C(C)(C)Nc1ccc(F)cc1 was read as RGS4 inh inactive, MrgX1 PAM inactive, MrgX1 antag inactive, RGS4 pot inactive and MrgX1 ag inactive.
`Cc1ccc(OCc2n[nH]c(=S)n2-c2ccccc2)cc1C` gave RGS4 inh inactive, MrgX1 PAM 8.72*, MrgX1 antag inactive, RGS4 pot inactive, MrgX1 ag inactive, MrgX1 PAM conf inactive, HEK293 Ca flux inactive, HEK293 Ca counter inactive and HEK293 Ca cntr2 inactive.
`O=C(Nc1nnc(SCC(=O)N2CCCCC2)s1)c1cccs1` gave RGS4 inh inactive, MrgX1 PAM 7.07*, MrgX1 antag inactive, RGS4 pot inactive, MrgX1 ag inactive, MrgX1 PAM conf inactive, HEK293 Ca flux inactive, HEK293 Ca counter inactive and HEK293 Ca cntr2 inactive.
